Reference: article PMC10973196 (Saudi Pharmaceutical Journal : SPJ, 2024)
≈ marks a conversion by molar mass, not a printed value.

Legend:
lung cancer cell (A549) = assay: Cell viability; type: cell-based; conditions: Homo sapiens, A549, 48 h, read-out: IC50, cytotoxic activity
Procedure, shortened: (§1)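 Cells were seeded in 96-well plates, grown for 24 h, then exposed to test compounds at various concentrations for 48 h. MTT solution (5 mg/mL) was added for 2–4 h at 37 °C, and formazan absorbance was read at 570 nm. Viability was expressed as treated/untreated absorbance ×100, and IC50 was fitted from viability dose-response curves.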

Cell viability = type: cell-based; conditions: human, normal HUVEC cells
Procedure, shortened: as §1

[1] = biological target: SARS-CoV-2 main protease (Mpro) (Severe acute respiratory syndrome coronavirus 2, UniProt P0DTD1); assay: biochemical

| Compound | IC50 (lung cancer cell (A549)) | IC50 at 48 h (Cell viability) | IC50 [1] |
| --- | --- | --- | --- |
| COc1cccc2c1C(=O)c1c(O)c3c(c(O)c1C2=O)C[C@@](O)(C(=O)CO)C[C@@H]3O[C@H]1C[C@H](N)[C@H](O)[C@H](C)O1 [Doxorubicin, reference compound] | 1.45 ± 0.05 µg/mL (≈ 2.67 µM) | 2.5 ± 0.1 µg/mL (≈ 4.6 µM) |  |
| O=c1cc(-c2ccc(O)cc2)oc2cc(O)c([C@@H]3O[C@H](CO)[C@@H](O)[C@H](O)[C@H]3O)c(O)c12 [Compound 14, apigenin-6-C-β-D-glucoside (isovitexin)] | > 100 µg/mL | > 100 µg/mL | 21.7 µM |
| C[C@@H]1O[C@@H](Oc2cc3c(=O)oc4c(O)c(O)cc5c(=O)oc(c2O)c3c45)[C@H](O)[C@H](O)[C@H]1O [Compound 10, ellagic acid-2-O-α-L-rhamnopyranoside (eschweilenol C)] | > 100 µg/mL | > 100 µg/mL | 22.3 µM |
